Experimental data as given in PubChem BioAssay AID651708 (Sanford-Burnham Center for Chemical Genomics, 2012).
Several values for one entry are separate records, joined by “and”; a condition that tells them apart may be missing. Identical values can stand only once. Activity calls are given as the source filed them.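 The calls were made as follows: active = compound with IC50 above 30 µM at both the APJ and CCR6 off-target receptors, and at most 10 µM at CXCR6; inactive = the rest.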

Legend:
Assay in all cases: GPCR panel antagonist activity incl. apelin receptor – cell-based, CHO-K1 PathHunter beta-arrestin, luminescence, set 3, selectivity assay for CXCR6 antagonist project, profiling panel (AID 651708)
[1] = biological target: Apelin receptor (Homo sapiens) (UniProt P35414); details: antagonist mode, APJ
Apelin receptor (Homo sapiens), sequence (P35414 whole entry, looked up): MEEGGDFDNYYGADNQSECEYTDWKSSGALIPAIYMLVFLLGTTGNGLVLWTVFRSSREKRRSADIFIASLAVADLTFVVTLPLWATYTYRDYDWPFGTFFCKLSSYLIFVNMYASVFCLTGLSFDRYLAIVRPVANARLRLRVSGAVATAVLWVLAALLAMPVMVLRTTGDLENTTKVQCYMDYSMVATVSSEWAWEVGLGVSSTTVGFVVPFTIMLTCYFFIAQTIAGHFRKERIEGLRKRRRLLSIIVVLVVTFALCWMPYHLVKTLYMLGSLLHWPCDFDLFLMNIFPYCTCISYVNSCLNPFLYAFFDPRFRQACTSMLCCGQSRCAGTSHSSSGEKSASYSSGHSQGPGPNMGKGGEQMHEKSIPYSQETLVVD
How it was run: (§1)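 Signal: β-arrestin recruitment luminescence; test system: CHO-K1 PathHunter β-arrestin cell lines for APJ, CCR6 or CXCR6; also added: APJ 10 nM Apelin-13, CCR6 14 nM CCL20, CXCR6 CXCL16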

[2] = biological target: C-C chemokine receptor type 6 (Homo sapiens) (UniProt P51684); details: antagonist mode
C-C chemokine receptor type 6 (Homo sapiens), sequence (P51684 whole entry, looked up): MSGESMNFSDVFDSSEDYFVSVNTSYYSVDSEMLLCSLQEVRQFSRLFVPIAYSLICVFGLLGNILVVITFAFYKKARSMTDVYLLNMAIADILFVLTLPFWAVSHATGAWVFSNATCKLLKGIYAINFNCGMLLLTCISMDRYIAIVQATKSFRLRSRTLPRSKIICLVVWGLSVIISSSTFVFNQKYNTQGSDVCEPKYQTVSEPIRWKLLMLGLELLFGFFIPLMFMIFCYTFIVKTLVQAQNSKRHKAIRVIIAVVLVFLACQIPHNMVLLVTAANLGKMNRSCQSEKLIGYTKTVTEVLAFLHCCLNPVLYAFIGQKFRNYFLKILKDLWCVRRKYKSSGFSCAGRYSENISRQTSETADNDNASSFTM
How it was run: as §1

[3] = biological target: C-X-C chemokine receptor type 6 (Homo sapiens) (UniProt O00574); details: antagonist mode
C-X-C chemokine receptor type 6 (Homo sapiens), sequence (O00574 whole entry, looked up): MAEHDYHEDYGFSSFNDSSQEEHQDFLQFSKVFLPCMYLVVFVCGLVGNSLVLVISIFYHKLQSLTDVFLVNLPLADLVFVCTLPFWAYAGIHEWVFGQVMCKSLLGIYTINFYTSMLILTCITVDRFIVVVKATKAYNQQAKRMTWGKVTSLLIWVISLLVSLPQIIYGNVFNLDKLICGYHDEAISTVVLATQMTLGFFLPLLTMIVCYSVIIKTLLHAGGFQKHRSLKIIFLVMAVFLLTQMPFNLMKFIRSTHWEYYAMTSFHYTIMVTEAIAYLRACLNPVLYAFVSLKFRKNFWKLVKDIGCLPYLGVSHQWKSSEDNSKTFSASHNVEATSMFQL
How it was run: as §1

Question: Which results are given for `COc1ccc(C(=O)NC2CC3CCCC(C2)N3CC(=O)Nc2ccccc2)cc1OC` (stereo unspecified)?
Answer: IC50 ([1]; mean of runs): > 79 µM (inactive); IC50 ([1]; run 1): > 79 µM; IC50 ([1]; run 2): > 79 µM; IC50 ([2]; CCR6, mean of runs): > 79 µM (inactive); IC50 ([2]; CCR6, run 1): > 79 µM; IC50 ([2]; CCR6, run 2): > 79 µM; IC50 ([3]; CXCR6, mean of runs): > 79 µM (inactive); IC50 ([3]; CXCR6, run 1): > 79 µM; IC50 ([3]; CXCR6, run 2): > 79 µM

Question: For `COc1cccc(C(=O)NC2CC3CCCC(C2)N3CC(=O)Nc2ccc(Cl)cc2)c1` (stereo unspecified), which IC50 ([1]; mean of runs) is on record?
Answer: > 79 µM (inactive)

Question: What about the IC50 ([1]; run 1) of the same compound?
Answer: > 79 µM

Question: And the IC50 ([1]; run 2)?
Answer: > 79 µM

Question: What about the IC50 ([2]; CCR6, mean of runs) of the same compound?
Answer: > 79 µM (inactive)

Question: And the IC50 ([2]; CCR6, run 1)?
Answer: > 79 µM

Question: What about the IC50 ([2]; CCR6, run 2) of the same compound?
Answer: > 79 µM

Question: And the IC50 ([3]; CXCR6, mean of runs)?
Answer: > 79 µM (inactive)

Question: What about the IC50 ([3]; CXCR6, run 1) of the same compound?
Answer: > 79 µM

Question: What about the IC50 ([3]; CXCR6, run 2) of the same compound?
Answer: > 79 µM

Question: `Cc1ccc(NC(=O)CN2C3CCCC2CC(NC(=O)c2ccc4c(c2)OCO4)C3)cc1` (stereo unspecified) was tested. Which IC50 ([1]; run 1) did it give?
Answer: > 79 µM

Question: What about the IC50 ([1]; run 2) of the same compound?
Answer: 28.6 µM

Question: And the IC50 ([2]; CCR6, mean of runs)?
Answer: > 79 µM (inactive)

Question: What about the IC50 ([2]; CCR6, run 1) of the same compound?
Answer: > 79 µM

Question: What about the IC50 ([2]; CCR6, run 2) of the same compound?
Answer: > 79 µM

Question: And the IC50 ([3]; CXCR6, mean of runs)?
Answer: > 79 µM (inactive)

Question: What about the IC50 ([3]; CXCR6, run 1) of the same compound?
Answer: > 79 µM

Question: And the IC50 ([3]; CXCR6, run 2)?
Answer: > 79 µM

Question: Which results are given for `O=C(CN1C2CCCC1CC(NC(=O)c1ccc3c(c1)OCO3)C2)Nc1ccc(F)cc1` (stereo unspecified)?
Answer: IC50 ([1]; mean of runs): > 79 µM (inactive); IC50 ([1]; run 1): > 79 µM; IC50 ([1]; run 2): > 79 µM; IC50 ([2]; CCR6, mean of runs): > 79 µM (inactive); IC50 ([2]; CCR6, run 1): > 79 µM; IC50 ([2]; CCR6, run 2): > 79 µM; IC50 ([3]; CXCR6, mean of runs): > 79 µM (inactive); IC50 ([3]; CXCR6, run 1): > 79 µM; IC50 ([3]; CXCR6, run 2): > 79 µM

Question: With `COc1cc(C(=O)NC2CC3CCCC(C2)N3CC(=O)Nc2ccccc2)cc(OC)c1OC` (stereo unspecified) as the compound, how does the IC50 ([1]; mean of runs) read?
Answer: > 79 µM (inactive)

Question: What about the IC50 ([1]; run 1) of the same compound?
Answer: > 79 µM

Question: What about the IC50 ([1]; run 2) of the same compound?
Answer: > 79 µM

Question: And the IC50 ([2]; CCR6, mean of runs)?
Answer: > 79 µM (inactive)

Question: What about the IC50 ([2]; CCR6, run 1) of the same compound?
Answer: > 79 µM

Question: What about the IC50 ([2]; CCR6, run 2) of the same compound?
Answer: > 79 µM

Question: What about the IC50 ([3]; CXCR6, mean of runs) of the same compound?
Answer: 4.78 µM and 4.75 µM

Question: And the IC50 ([3]; CXCR6, run 1)?
Answer: 4.48 µM and 4.08 µM

Question: And the IC50 ([3]; CXCR6, run 2)?
Answer: 5.09 µM and 5.43 µM

Question: What does the source list for `COc1cc(OC)cc(C(=O)NC2CC3CCCC(C2)N3CC(=O)Nc2ccc(Cl)cc2)c1` (stereo unspecified)?
Answer: IC50 ([1]; mean of runs): > 79 µM (inactive); IC50 ([1]; run 1): > 79 µM; IC50 ([1]; run 2): > 79 µM; IC50 ([2]; CCR6, mean of runs): > 79 µM (inactive); IC50 ([2]; CCR6, run 1): > 79 µM; IC50 ([2]; CCR6, run 2): > 79 µM; IC50 ([3]; CXCR6, mean of runs): > 79 µM (inactive); IC50 ([3]; CXCR6, run 1): > 79 µM; IC50 ([3]; CXCR6, run 2): > 79 µM

Question: How did the IC50 ([1]; mean of runs) turn out when `COc1ccc(CN2C3CCCC2CC(NC(=O)c2cc(OC)c(OC)c(OC)c2)C3)cc1` (stereo unspecified) was run?
Answer: 17.1 µM

Question: What about the IC50 ([1]; run 1) of the same compound?
Answer: 10.1 µM

Question: What about the IC50 ([1]; run 2) of the same compound?
Answer: 24.2 µM

Question: What about the IC50 ([2]; CCR6, mean of runs) of the same compound?
Answer: > 79 µM (inactive)

Question: And the IC50 ([2]; CCR6, run 1)?
Answer: > 79 µM

Question: What about the IC50 ([2]; CCR6, run 2) of the same compound?
Answer: > 79 µM

Question: And the IC50 ([3]; CXCR6, mean of runs)?
Answer: > 79 µM (inactive)

Question: What about the IC50 ([3]; CXCR6, run 1) of the same compound?
Answer: > 79 µM

Question: What about the IC50 ([3]; CXCR6, run 2) of the same compound?
Answer: > 79 µM

Question: Which IC50 ([1]; run 1) does the source give for `COc1cc(OC)cc(C(=O)NC2CC3CCCC(C2)N3CC(=O)Nc2ccccc2)c1` (stereo unspecified) here?
Answer: > 79 µM

Question: And the IC50 ([1]; run 2)?
Answer: 11.2 µM

Question: What about the IC50 ([2]; CCR6, mean of runs) of the same compound?
Answer: > 79 µM (inactive)

Question: And the IC50 ([2]; CCR6, run 1)?
Answer: > 79 µM

Question: And the IC50 ([2]; CCR6, run 2)?
Answer: > 79 µM

Question: What about the IC50 ([3]; CXCR6, mean of runs) of the same compound?
Answer: > 79 µM (inactive)

Question: And the IC50 ([3]; CXCR6, run 1)?
Answer: > 79 µM

Question: And the IC50 ([3]; CXCR6, run 2)?
Answer: > 79 µM

Question: Which results are given for `COc1cc(OC)cc(C(=O)NC2CC3CCCC(C2)N3CC(=O)Nc2ccc(C)cc2)c1` (stereo unspecified)?
Answer: IC50 ([1]; mean of runs): > 79 µM (inactive); IC50 ([1]; run 1): > 79 µM; IC50 ([1]; run 2): > 79 µM; IC50 ([2]; CCR6, mean of runs): > 79 µM (inactive); IC50 ([2]; CCR6, run 1): > 79 µM; IC50 ([2]; CCR6, run 2): > 79 µM; IC50 ([3]; CXCR6, mean of runs): > 79 µM (inactive); IC50 ([3]; CXCR6, run 1): > 79 µM; IC50 ([3]; CXCR6, run 2): > 79 µM

Question: How did the IC50 ([1]; mean of runs) turn out when `COc1cccc(C(=O)NC2CC3CCCC(C2)N3CC(=O)Nc2ccc(F)cc2)c1` (stereo unspecified) was run?
Answer: > 79 µM (inactive)

Question: And the IC50 ([1]; run 1)?
Answer: > 79 µM

Question: What about the IC50 ([1]; run 2) of the same compound?
Answer: > 79 µM

Question: What about the IC50 ([2]; CCR6, mean of runs) of the same compound?
Answer: > 79 µM (inactive)

Question: What about the IC50 ([2]; CCR6, run 1) of the same compound?
Answer: > 79 µM

Question: And the IC50 ([2]; CCR6, run 2)?
Answer: > 79 µM

Question: And the IC50 ([3]; CXCR6, mean of runs)?
Answer: > 79 µM (inactive)

Question: What about the IC50 ([3]; CXCR6, run 1) of the same compound?
Answer: > 79 µM

Question: What about the IC50 ([3]; CXCR6, run 2) of the same compound?
Answer: > 79 µM

Question: `O=C(CN1C2CCCC1CC(NC(=O)c1ccc3c(c1)OCO3)C2)Nc1ccccc1` (stereo unspecified) was tested. Which IC50 ([1]; mean of runs) did it give?
Answer: > 79 µM (inactive)

Question: And the IC50 ([1]; run 1)?
Answer: > 79 µM

Question: What about the IC50 ([1]; run 2) of the same compound?
Answer: > 79 µM

Question: What about the IC50 ([2]; CCR6, mean of runs) of the same compound?
Answer: > 79 µM (inactive)

Question: What about the IC50 ([2]; CCR6, run 1) of the same compound?
Answer: > 79 µM

Question: What about the IC50 ([2]; CCR6, run 2) of the same compound?
Answer: > 79 µM

Question: And the IC50 ([3]; CXCR6, mean of runs)?
Answer: > 79 µM (inactive)

Question: What about the IC50 ([3]; CXCR6, run 1) of the same compound?
Answer: > 79 µM

Question: And the IC50 ([3]; CXCR6, run 2)?
Answer: > 79 µM

Question: For `COc1cccc(C(=O)NC2CC3CCCC(C2)N3CC(=O)Nc2ccccc2)c1` (stereo unspecified), which IC50 ([1]; mean of runs) is on record?
Answer: > 79 µM (inactive)

Question: And the IC50 ([1]; run 1)?
Answer: > 79 µM

Question: What about the IC50 ([1]; run 2) of the same compound?
Answer: > 79 µM

Question: And the IC50 ([2]; CCR6, mean of runs)?
Answer: > 79 µM (inactive)

Question: And the IC50 ([2]; CCR6, run 1)?
Answer: > 79 µM

Question: What about the IC50 ([2]; CCR6, run 2) of the same compound?
Answer: > 79 µM

Question: What about the IC50 ([3]; CXCR6, mean of runs) of the same compound?
Answer: > 79 µM (inactive)

Question: What about the IC50 ([3]; CXCR6, run 1) of the same compound?
Answer: > 79 µM

Question: And the IC50 ([3]; CXCR6, run 2)?
Answer: > 79 µM
